Experimental data reported in ChEMBL document CHEMBL1157201, “1,5-Disubstituted 1,2,3-triazoles as cis-restricted analogues of combretastatin A-4: Synthesis, molecular modeling and evaluation as cytotoxic agents and inhibitors of tubulin” (Bioorg Med Chem, 2008).

How the values were obtained:
Tubulin = Tubulin (Sus scrofa, UniProt P02554+P02550); experiment: Inhibition of pig brain tubulin polymerization
Method in brief: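 Porcine brain tubulin stored at -78 °C. Mixed with Mes buffer (0.1 M Mes, 1 mM EGTA, 0.5 mM MgCl2, pH 6.6) and GTP (stock 5 mM) plus drug in DMSO, in a plate prechilled 30 min at 4 °C. Absorbance at 350 nm followed 60 min at 25 °C against drug-only blanks and untreated controls. IC50 derived graphically as percentage of control assembly.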

K562 = experiment: Cytotoxicity against human K562 cells after 5 days by MTT assay; type: functional, cell-based; settings: K562, 120 h
Method in brief: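 K562 chronic myelogenous leukemia cells grown in antibiotic-free RPMI with 2-mercaptoethanol (2 μM), L-glutamine (2 mM) and 10% FCS, seeded at ca 40,000 cells/mL. DMSO-dissolved drug added as a serial dilution series, with a drug-free control. Incubated 37 °C, 5% CO2. MTT (3 mg/mL in PBS) added for 3 h, formazan dissolved in DMSO, OD read at 540 and 690 nm. IC50 derived graphically as percentage of control growth.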

SK-BR-3 = experiment: Cytotoxicity against human SK-BR3 cells assessed as [3H]thymidine incorporation after 72 hrs by microplate scintillation counter; type: functional, cell-based
Method in brief: (§1)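 RPMI 1640 with 2 mM L-glutamine, plus 5% FCS (WM35, WM239) or 10% FCS (SKOV, OVCAR, MDA-MB231, SK-BR 3); SK-BR 3 medium also had 12,5 µM insulin. 1 µCi [3H]thymidine label for the final 24 h. Controls got solvent-only medium. Values are medians of three experiments.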

MDA-MB-231 = experiment: Cytotoxicity against human MDA-MB-231 cells assessed as [3H]thymidine incorporation after 72 hrs by microplate scintillation counter; type: functional, cell-based; method in brief: as §1
[1] = Cytotoxicity against human SKOV cells assessed as [3H]thymidine incorporation after 72 hrs by microplate scintillation counter; type: functional, cell-based; method in brief: as §1
OVCAR = experiment: Cytotoxicity against human OVCAR cells assessed as [3H]thymidine incorporation after 72 hrs by microplate scintillation counter; type: functional, cell-based; method in brief: as §1
[2] = Cytotoxicity against human WM35 cells assessed as [3H]thymidine incorporation after 72 hrs by microplate scintillation counter; type: functional, cell-based; method in brief: as §1
[3] = Cytotoxicity against human WM239 cells assessed as [3H]thymidine incorporation after 72 hrs by microplate scintillation counter; type: functional, cell-based; method in brief: as §1

SMILES	IC50 (Tubulin) [nM]	IC50 (K562) [nM]	further results
COc1ccc(-c2cnnn2-c2cc(OC)c(OC)c(OC)c2)cc1O	12600		
COc1ccc(-c2cn(-c3cc(OC)c(OC)c(OC)c3)nn2)cc1N	> 20000	1300	
COc1ccc(-n2nncc2-c2cc(OC)c(OC)c(OC)c2)cc1[N+](=O)[O-]		> 10000	
COc1ccc(-n2nncc2-c2cc(OC)c(OC)c(OC)c2)cc1N	> 20000	570	
COc1ccc(-n2nncc2-c2cc(OC)c(OC)c(OC)c2)cc1O	14000	410	
COc1ccc(-c2cnnn2-c2cc(OC)c(OC)c(OC)c2)cc1	7000	27	
COc1ccc(-c2cnnn2-c2cc(OC)c(OC)c(OC)c2)cc1[N+](=O)[O-]	> 20000	460	
COc1ccc(-c2cnnn2-c2cc(OC)c(OC)c(OC)c2)cc1N	4800	11	IC50 (SK-BR-3): 4 nM; IC50 (MDA-MB-231): > 10 nM; IC50 [1]: 4.9 nM; IC50 (OVCAR): 4.7 nM; IC50 [2]: 3.9 nM; IC50 [3]: 5.1 nM
COc1ccc(-n2nncc2-c2cc(OC)c(OC)c(OC)c2)cc1		4000	
COc1ccc(/C=C\c2cc(OC)c(OC)c(OC)c2)cc1O [COMBRETASTATIN A4]		10	IC50 (SK-BR-3): 5.1 nM; IC50 (MDA-MB-231): 6 nM; IC50 [1]: 3.3 nM; IC50 (OVCAR): 3.3 nM; IC50 [2]: 2.5 nM; IC50 [3]: 2.8 nM
COc1ccc(-n2nncc2-c2cc(OC)c(OC)c(OC)c2)cc1Br		3600	
COc1ccc(-c2cnnn2-c2cc(OC)c(OC)c(OC)c2)cc1Br	> 20000	57	
COc1ccc(-c2cn(-c3cc(OC)c(OC)c(OC)c3)nn2)cc1[N+](=O)[O-]		> 10000	
